pEC50, pIC50: −log10 of the molar value. In brackets after ≈: the same amount, converted by molar mass.
What was measured:
[1] = Plasma protein binding in CD-1 mouse at 5 uM after 4 hrs by rapid equilibrium dialysis method; type: ADME, cell-free; settings: read-out: PPB (converted)
[2] = Displacement of [3H]-3-(1-(3-chloro-6-isopropyl-8-(trifluoromethyl)imidazo[1,2-a]pyridine-2-carbonyl)piperidin-4-yl)oxazolidin-2-one from HCV genotype 1b C-terminal His-tagged NS4B (1 to 261 aa) expressed in baculovirus infected SF9 cells after overnight incubation; parameters: species or system Hepatitis C virus subtype 1b
[3] = Volume of distribution at steady state in cynomolgus monkey at 1 mg/kg, iv by LC/MS/MS analysis; type: ADME, organism-based, Macaca fascicularis; parameters: dose 1 mg/kg, route intravenous; settings: in vivo, read-out: Vdss
Procedure, shortened: (§1)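 Intravenous dose of 1 mg/kg in DMSO/20% HP-β-CD (10:90) (n = 4). Clearance, Vdss and t1/2 were derived from the plasma concentration–time profiles.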

Cytochrome P450 2D6 = Cytochrome P450 2D6 (Homo sapiens, UniProt P10635); assay: Inhibition of CYP2D6 in human liver microsomes after 10 mins by LC/MS/MS analysis; type: ADME
Cytochrome P450 2D6, sequence (P10635 whole entry): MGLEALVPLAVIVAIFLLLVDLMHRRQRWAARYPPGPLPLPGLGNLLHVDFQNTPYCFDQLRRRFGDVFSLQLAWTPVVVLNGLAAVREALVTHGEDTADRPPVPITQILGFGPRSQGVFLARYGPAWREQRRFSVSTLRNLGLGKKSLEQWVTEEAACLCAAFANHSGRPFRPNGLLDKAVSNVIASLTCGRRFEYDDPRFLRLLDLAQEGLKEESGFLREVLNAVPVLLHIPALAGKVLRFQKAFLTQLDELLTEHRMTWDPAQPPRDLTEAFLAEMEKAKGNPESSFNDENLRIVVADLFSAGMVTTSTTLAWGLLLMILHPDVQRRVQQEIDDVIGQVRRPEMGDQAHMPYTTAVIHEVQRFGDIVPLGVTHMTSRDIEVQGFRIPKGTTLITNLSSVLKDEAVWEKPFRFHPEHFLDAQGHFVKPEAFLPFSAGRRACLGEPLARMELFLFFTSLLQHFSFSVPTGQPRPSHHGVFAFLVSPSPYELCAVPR
Procedure, shortened: (§2)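 Cytochrome P450 isozymes 3A4, 1A2, 2C9, 2C19 and 2D6 were tested for inhibition up to 20 μM, with IC50 reported.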

[4] = Volume of distribution at steady state in beagle dog at 1 mg/kg, iv by LC/MS/MS analysis; type: ADME, organism-based, Canis lupus familiaris; parameters: dose 1 mg/kg, route intravenous; settings: in vivo, read-out: Vdss; procedure, shortened: as §1
Cytochrome P450 1A2 = biological target: T1, Cytochrome P450 1A2 (Homo sapiens, UniProt P05177); assay: Inhibition of CYP1A2 in human liver microsomes after 10 mins by LC/MS/MS analysis; type: ADME; procedure, shortened: as §2
T1 sequence (P05177 whole entry): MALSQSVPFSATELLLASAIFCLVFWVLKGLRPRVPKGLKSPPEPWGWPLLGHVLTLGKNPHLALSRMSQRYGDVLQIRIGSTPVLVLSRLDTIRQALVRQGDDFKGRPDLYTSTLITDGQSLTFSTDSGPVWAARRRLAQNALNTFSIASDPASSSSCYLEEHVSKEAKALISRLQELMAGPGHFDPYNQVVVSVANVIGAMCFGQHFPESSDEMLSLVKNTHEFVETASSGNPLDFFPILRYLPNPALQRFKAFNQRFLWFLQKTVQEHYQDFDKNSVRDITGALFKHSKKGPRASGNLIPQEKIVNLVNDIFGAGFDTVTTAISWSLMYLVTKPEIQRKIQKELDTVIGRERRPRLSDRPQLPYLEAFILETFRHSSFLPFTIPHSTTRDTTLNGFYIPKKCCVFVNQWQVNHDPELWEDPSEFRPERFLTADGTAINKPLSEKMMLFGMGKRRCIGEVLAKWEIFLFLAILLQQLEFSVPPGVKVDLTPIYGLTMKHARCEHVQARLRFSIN

Cytochrome P450 2C9 = Cytochrome P450 2C9 (Homo sapiens, UniProt P11712); assay: Inhibition of CYP2C9 in human liver microsomes after 10 mins by LC/MS/MS analysis; type: ADME; procedure, shortened: as §2
Cytochrome P450 2C9, sequence (P11712 whole entry): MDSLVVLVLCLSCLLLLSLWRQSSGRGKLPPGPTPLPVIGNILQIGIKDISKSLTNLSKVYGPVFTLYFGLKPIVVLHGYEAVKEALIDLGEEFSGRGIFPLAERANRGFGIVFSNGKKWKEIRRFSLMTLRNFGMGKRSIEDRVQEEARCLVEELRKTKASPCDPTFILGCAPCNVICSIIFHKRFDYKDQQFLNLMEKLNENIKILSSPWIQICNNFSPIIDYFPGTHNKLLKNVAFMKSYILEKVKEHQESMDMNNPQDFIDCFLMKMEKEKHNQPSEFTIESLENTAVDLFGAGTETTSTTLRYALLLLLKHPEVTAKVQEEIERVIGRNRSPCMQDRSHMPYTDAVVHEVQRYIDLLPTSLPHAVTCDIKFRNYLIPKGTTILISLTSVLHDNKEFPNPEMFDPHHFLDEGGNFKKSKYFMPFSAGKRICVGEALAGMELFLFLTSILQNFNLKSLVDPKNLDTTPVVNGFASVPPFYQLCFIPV

[5] = Half life in CD-1 mouse at 1 mg/kg, iv by LC/MS/MS analysis; type: ADME, organism-based; parameters: dose 1 mg/kg, route intravenous; settings: in vivo; procedure, shortened: as §1
[6] = Volume of distribution at steady state in CD-1 mouse at 1 mg/kg, iv by LC/MS/MS analysis; type: ADME, organism-based; parameters: dose 1 mg/kg, route intravenous; settings: in vivo, read-out: Vdss; procedure, shortened: as §1
[7] = Clearance in CD-1 mouse at 1 mg/kg, iv by LC/MS/MS analysis; type: ADME, organism-based; parameters: dose 1 mg/kg, route intravenous; settings: in vivo; procedure, shortened: as §1
Hepatitis C virus [8] = assay: Antiviral activity against Hepatitis C virus genotype 1b expressing NS4B V105M mutant infected in human HuH7 cells after 48 hrs by luciferase reporter gene assay; type: functional, organism-based, Hepacivirus hominis; settings: Huh-7, 48 h
[9] = AUC (0 to infinity) in beagle dog at 5 mg/kg, po by LC/MS/MS analysis; type: ADME, organism-based, Canis lupus familiaris; parameters: time infinity, dose 5 mg/kg, route oral; settings: plasma
Procedure, shortened: (§3)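 Oral dose of 5 mg/kg in DMSO/20% HP-β-CD (10:90), with a matching iv group for bioavailability. Plasma concentration–time profiles gave AUC0−∞ and F.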

[10] = Oral bioavailability in beagle dog at 5 mg/kg by LC/MS/MS analysis; type: ADME, organism-based, Canis lupus familiaris; settings: in vivo; procedure, shortened: as §3
[11] = AUC (0 to infinity) in CD-1 mouse at 5 mg/kg, po by LC/MS/MS analysis; type: ADME, organism-based; parameters: time infinity, dose 5 mg/kg, route oral; settings: plasma; procedure, shortened: as §3
[12] = Lipophilicity, log D of the compound by chromatographic analysis; type: physicochemical
Procedure, shortened: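 Lipophilicity was measured chromatographically and reported as ChromLogD; ≥6 replicates.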

Cytochrome P450 2C19 = Cytochrome P450 2C19 (Homo sapiens, UniProt P33261); assay: Inhibition of CYP2C19 in human liver microsomes after 10 mins by LC/MS/MS analysis; type: ADME; procedure, shortened: as §2
Cytochrome P450 2C19, sequence (P33261 whole entry): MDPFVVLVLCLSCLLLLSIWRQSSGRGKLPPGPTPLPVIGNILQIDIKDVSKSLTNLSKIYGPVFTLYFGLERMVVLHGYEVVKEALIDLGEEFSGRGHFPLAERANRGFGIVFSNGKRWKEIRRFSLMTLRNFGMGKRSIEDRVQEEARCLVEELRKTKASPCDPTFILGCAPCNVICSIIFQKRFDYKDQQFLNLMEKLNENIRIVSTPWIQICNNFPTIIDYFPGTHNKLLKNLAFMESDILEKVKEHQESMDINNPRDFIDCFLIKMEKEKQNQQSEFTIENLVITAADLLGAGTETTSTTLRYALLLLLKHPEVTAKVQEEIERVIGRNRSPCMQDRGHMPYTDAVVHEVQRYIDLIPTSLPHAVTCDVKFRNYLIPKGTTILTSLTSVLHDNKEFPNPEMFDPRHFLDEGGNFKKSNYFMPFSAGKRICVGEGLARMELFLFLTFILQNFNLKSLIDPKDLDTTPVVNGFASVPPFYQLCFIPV

[13] = Half life in beagle dog at 1 mg/kg, iv by LC/MS/MS analysis; type: ADME, organism-based, Canis lupus familiaris; parameters: dose 1 mg/kg, route intravenous; settings: in vivo; procedure, shortened: as §1
Hepatitis C virus [14] = assay: Antiviral activity against Hepatitis C virus genotype 1b expressing NS4B H94N mutant infected in human HuH7 cells after 48 hrs by luciferase reporter gene assay; type: functional, organism-based, Hepacivirus hominis; settings: Huh-7, 48 h
Hepatitis C virus [15] = assay: Antiviral activity against Hepatitis C virus genotype 1a infected in human HuH7 cells after 48 hrs by luciferase reporter gene assay; type: functional, organism-based, Hepacivirus hominis; settings: subtype 1a, Huh-7, 48 h
Cytochrome P450 3A4 = Cytochrome P450 3A4 (Homo sapiens, UniProt P08684); assay: Inhibition of CYP3A4 in human liver microsomes after 7 mins by LC/MS/MS analysis; type: ADME; procedure, shortened: as §2
Cytochrome P450 3A4, sequence (P08684 whole entry): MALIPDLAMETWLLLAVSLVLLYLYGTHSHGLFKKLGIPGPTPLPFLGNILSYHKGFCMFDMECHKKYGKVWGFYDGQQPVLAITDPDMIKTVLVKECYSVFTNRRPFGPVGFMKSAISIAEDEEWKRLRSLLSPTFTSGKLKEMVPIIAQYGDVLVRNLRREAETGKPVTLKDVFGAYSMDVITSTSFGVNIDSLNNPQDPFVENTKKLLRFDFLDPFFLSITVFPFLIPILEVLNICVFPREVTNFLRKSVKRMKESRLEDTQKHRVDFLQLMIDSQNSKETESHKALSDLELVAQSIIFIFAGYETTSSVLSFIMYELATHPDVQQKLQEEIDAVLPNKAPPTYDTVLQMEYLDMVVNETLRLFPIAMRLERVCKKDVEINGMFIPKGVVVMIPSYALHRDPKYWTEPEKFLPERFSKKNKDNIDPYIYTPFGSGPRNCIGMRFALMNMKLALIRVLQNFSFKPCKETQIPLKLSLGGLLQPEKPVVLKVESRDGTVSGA

Liver microsome [16] = assay: Drug metabolism in rat liver microsomes assessed as generation of reactive metabolites at 10 uM after 30 mins by glutathione-trapping assay; type: ADME; settings: 0.5 h
Procedure, shortened: (§4)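 Rat and human liver microsomes were incubated with compound, and a glutathione-trapping assay was used to detect reactive metabolites.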

[17] = Plasma protein binding in CD rat at 5 uM after 4 hrs by rapid equilibrium dialysis method; type: ADME, cell-free; settings: read-out: PPB (converted)
[18] = Clearance in beagle dog at 1 mg/kg, iv by LC/MS/MS analysis; type: ADME, organism-based, Canis lupus familiaris; parameters: dose 1 mg/kg, route intravenous; settings: in vivo; procedure, shortened: as §1
[19] = Half life in CD rat at 1 mg/kg, iv by LC/MS/MS analysis; type: ADME, organism-based; parameters: dose 1 mg/kg, route intravenous; settings: in vivo; procedure, shortened: as §1
[20] = Volume of distribution at steady state in CD rat at 1 mg/kg, iv by LC/MS/MS analysis; type: ADME, organism-based; parameters: dose 1 mg/kg, route intravenous; settings: in vivo, read-out: Vdss; procedure, shortened: as §1
[21] = Plasma protein binding in human at 5 uM after 4 hrs by rapid equilibrium dialysis method; type: ADME, cell-free; settings: read-out: PPB (converted)
[22] = Half life in cynomolgus monkey at 1 mg/kg, iv by LC/MS/MS analysis; type: ADME, organism-based, Macaca fascicularis; parameters: dose 1 mg/kg, route intravenous; settings: in vivo; procedure, shortened: as §1
[23] = Clearance in cynomolgus monkey at 1 mg/kg, iv by LC/MS/MS analysis; type: ADME, organism-based, Macaca fascicularis; parameters: dose 1 mg/kg, route intravenous; settings: in vivo; procedure, shortened: as §1
[24] = AUC (0 to infinity) in CD rat at 5 mg/kg, po by LC/MS/MS analysis; type: ADME, organism-based; parameters: time infinity, dose 5 mg/kg, route oral; settings: plasma; procedure, shortened: as §3
[25] = Oral bioavailability in cynomolgus monkey at 5 mg/kg by LC/MS/MS analysis; type: ADME, organism-based, Macaca fascicularis; settings: in vivo; procedure, shortened: as §3
[26] = Plasma protein binding in beagle dog at 5 uM after 4 hrs by rapid equilibrium dialysis method; type: ADME, cell-free, Canis lupus familiaris; settings: read-out: PPB (converted)
Liver microsome [27] = assay: Drug metabolism in human liver microsomes assessed as generation of reactive metabolites at 10 uM after 30 mins by glutathione-trapping assay; type: ADME; settings: 0.5 h; procedure, shortened: as §4
[28] = Oral bioavailability in CD-1 mouse at 5 mg/kg by LC/MS/MS analysis; type: ADME, organism-based; settings: in vivo; procedure, shortened: as §3
[29] = Oral bioavailability in CD rat at 5 mg/kg by LC/MS/MS analysis; type: ADME, organism-based; settings: in vivo; procedure, shortened: as §3
[30] = Clearance in CD rat at 1 mg/kg, iv by LC/MS/MS analysis; type: ADME, organism-based; parameters: dose 1 mg/kg, route intravenous; settings: in vivo; procedure, shortened: as §1
Hepatitis C virus [31] = assay: Antiviral activity against Hepatitis C virus genotype 1b infected in human HuH7 cells after 48 hrs by luciferase reporter gene assay; type: functional, organism-based, Hepacivirus hominis; settings: Huh-7, 48 h
[32] = Aqueous solubility in fasted state simulated intestinal fluid at pH 6.5 by LC/UV analysis; type: physicochemical
[33] = AUC (0 to infinity) in cynomolgus monkey at 5 mg/kg, po by LC/MS/MS analysis; type: ADME, organism-based, Macaca fascicularis; parameters: time infinity, dose 5 mg/kg, route oral; settings: plasma; procedure, shortened: as §3
[34] = Plasma protein binding in cynomolgus monkey at 5 uM after 4 hrs by rapid equilibrium dialysis method; type: ADME, cell-free, Macaca fascicularis; settings: read-out: PPB (converted)

SMILES: O=C(c1nn2c(C(F)(F)F)cc(C3CC3)cc2c1Cl)N1CCN([C@H]2C[C@@H]3C[C@@H]3[C@@H]2O)C(=O)C1
- fraction unbound at 4 h, 5 µM [1]: 0.03
- pIC50 [2]: 8.10
- Vd [3]: 0.7 L/kg
- pIC50 (Cytochrome P450 2D6): < 4.70
- Vd [4]: 0.7 L/kg
- pIC50 (Cytochrome P450 1A2): < 4.70
- pIC50 (Cytochrome P450 2C9): < 4.70
- half-life [5]: 0.4 h
- Vd [6]: 0.6 L/kg
- clearance [7]: 19 mL/min/kg
- pEC50 (Hepatitis C virus [8]): 7.42
- AUC(0-inf) [9]: 25000 ng·h/mL
- bioavailability [10]: > 100%
- AUC(0-inf) [11]: 1000 ng·h/mL
- chromatographic logD [12]: 4.6
- pIC50 (Cytochrome P450 2C19): < 4.70
- half-life [13]: 2 h
- pEC50 (Hepatitis C virus [14]): 8.30
- pEC50 (Hepatitis C virus [15]): 9.22
- pIC50 (Cytochrome P450 3A4): < 4.70
- Stability (Liver microsome [16]): Stable
- fraction unbound at 4 h, 5 µM [17]: 0.04
- clearance [18]: 6 mL/min/kg
- half-life [19]: 2 h
- Vd [20]: 2 L/kg
- fraction unbound at 4 h, 5 µM [21]: 0.06
- half-life [22]: 4 h
- clearance [23]: 3 mL/min/kg
- AUC(0-inf) [24]: 3100 ng·h/mL
- bioavailability [25]: 97%
- fraction unbound at 4 h, 5 µM [26]: 0.07
- Stability (Liver microsome [27]): Stable
- bioavailability [28]: 12%
- bioavailability [29]: 92%
- clearance [30]: 25 mL/min/kg
- pEC50 (Hepatitis C virus [31]): 9.52
- solubility [32]: 310 µg/mL (≈ 642 µM)
- AUC(0-inf) [33]: 25000 ng·h/mL
- fraction unbound at 4 h, 5 µM [34]: 0.09

— ChEMBL document CHEMBL3124867, “Hepatitis C replication inhibitors that target the viral NS4B protein” (J Med Chem, 2014)
